In ChEMBL document CHEMBL4350998, “Design, synthesis, and structure-activity relationship studies of l-amino alcohol derivatives as broad-spectrum antifungal agents” (Eur J Med Chem, 2019) one finds MIC data, which are given here for 15 molecules.

One experiment has as its system Candida albicans. The experiment is described as follows: Antifungal activity against Candida albicans CPCC 400523 assessed as inhibition of visible microbial growth by NCCLS protocol based method. The experiment is classed as functional.
Regarding `CC[C@H](C)[C@@H](Cn1ccnc1)NC(=O)c1ccc(-c2ccccc2)cc1C`, the MIC came out at 1 µg/mL.
`CC[C@H](C)[C@@H](Cn1ccnc1)NC(=O)c1ccc(-c2ccccc2)cc1Cl`: the MIC is 0.25 µg/mL.
On the same count and under the same terms, for `CC(C)[C@@H](Cn1ccnc1)NC(=O)c1ccc(-c2ccc(F)cc2)cc1` the value was 0.5 µg/mL; for `CC[C@H](C)[C@@H](Cn1ccnc1)NC(=O)c1ccc(-c2ccc(F)cc2)cc1F`, 0.25 µg/mL.
The same measure, in the same setting: for `C[C@@H](Cn1ccnc1)NC(=O)c1ccc(-c2ccccc2)cc1` the value was 4 µg/mL; for `O=C(N[C@@H](Cc1ccccc1)Cn1ccnc1)c1ccc(-c2ccccc2)cc1`, 0.125 µg/mL.
On the same count and under the same terms, the figure for `CC[C@H](C)[C@@H](Cn1ccnc1)NC(=O)c1ccc(-c2ccccc2)cc1OC` is 1 µg/mL; for `CC[C@H](C)[C@@H](Cn1ccnc1)NC(=O)c1ccc(-c2ccccc2)c(F)c1` it is 0.06 µg/mL; for `CC[C@H](C)[C@@H](Cn1ccnc1)NC(=O)c1ccc(-c2cccc(F)c2)cc1` it is 0.125 µg/mL.
In the case of `O=C(N[C@@H](Cc1ccccc1)Cn1ccnc1)c1ccc(-c2ccccc2)cc1F`, the MIC came to 0.06 µg/mL.
Same read-out and setting: for `CC[C@H](C)[C@@H](Cn1cncn1)NC(=O)c1ccc(-c2ccccc2)cc1F` the value was 0.25 µg/mL.
Still for that read-out and setting: the figure for `CC(C)[C@@H](Cn1ccnc1)NC(=O)c1ccc(-c2cccc(F)c2)cc1` is 0.06 µg/mL; for `CC(C)[C@@H](Cn1ccnc1)NC(=O)c1ccc(-c2ccccc2F)cc1` it is 0.06 µg/mL.
Regarding `CC[C@H](C)[C@@H](Cn1ccnc1)NC(=O)c1ccc(-c2ccccc2)c(Cl)c1`, the MIC turned out to be 4 µg/mL.
Turning to `CCC(C)n1ncn(-c2ccc(N3CCN(c4ccc(OCC5COC(Cn6cncn6)(c6ccc(Cl)cc6Cl)O5)cc4)CC3)cc2)c1=O` (stereo not given) [ITRACONAZOLE], the MIC is less than 0.03 µg/mL.

Another experiment deals with Candida albicans. The experiment is described as follows: Antifungal activity against Candida albicans ATCC SC5314 assessed as inhibition of visible microbial growth by NCCLS protocol based method. The experiment is classed as functional. Summed up: (§1)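 Compounds dissolved in DMSO and serially diluted into growth medium. MIC was read as the lowest concentration that inhibited visible fungal growth.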
As for `CC[C@H](C)[C@@H](Cn1ccnc1)NC(=O)c1ccc(-c2ccccc2)cc1C`, the MIC was 0.25 µg/mL.
As for `CC[C@H](C)[C@@H](Cn1ccnc1)NC(=O)c1ccc(-c2ccccc2)cc1Cl`, the MIC was determined as 0.06 µg/mL.
For the molecule `CC(C)[C@@H](Cn1ccnc1)NC(=O)c1ccc(-c2ccc(F)cc2)cc1`, the MIC is 0.25 µg/mL.
Same read-out and setting: the figure for `CC[C@H](C)[C@@H](Cn1ccnc1)NC(=O)c1ccc(-c2ccc(F)cc2)cc1F` is 0.125 µg/mL.
Take `C[C@@H](Cn1ccnc1)NC(=O)c1ccc(-c2ccccc2)cc1`: the MIC stood at 0.5 µg/mL.
Turning to `O=C(N[C@@H](Cc1ccccc1)Cn1ccnc1)c1ccc(-c2ccccc2)cc1`, the MIC is less than 0.03 µg/mL.
The same measure, in the same setting: the figure for `CC[C@H](C)[C@@H](Cn1ccnc1)NC(=O)c1ccc(-c2ccccc2)cc1OC` is 0.25 µg/mL.
`CC[C@H](C)[C@@H](Cn1ccnc1)NC(=O)c1ccc(-c2ccccc2)c(F)c1`: the MIC is less than 0.03 µg/mL.
Regarding `CC[C@H](C)[C@@H](Cn1ccnc1)NC(=O)c1ccc(-c2cccc(F)c2)cc1`, the MIC was less than 0.03 µg/mL.
`O=C(N[C@@H](Cc1ccccc1)Cn1ccnc1)c1ccc(-c2ccccc2)cc1F`: the MIC was less than 0.03 µg/mL.
For `CC[C@H](C)[C@@H](Cn1cncn1)NC(=O)c1ccc(-c2ccccc2)cc1F`, the minimum inhibitory concentration (MIC) came to 0.125 µg/mL.
On to `CC(C)[C@@H](Cn1ccnc1)NC(=O)c1ccc(-c2cccc(F)c2)cc1`, for which the MIC is less than 0.03 µg/mL.
The same measure, in the same setting: the figure for `CC(C)[C@@H](Cn1ccnc1)NC(=O)c1ccc(-c2ccccc2F)cc1` is less than 0.03 µg/mL.
Take `CC[C@H](C)[C@@H](Cn1ccnc1)NC(=O)c1ccc(-c2ccccc2)c(Cl)c1`: the MIC is 0.5 µg/mL.
Same read-out and setting: for `CCC(C)n1ncn(-c2ccc(N3CCN(c4ccc(OCC5COC(Cn6cncn6)(c6ccc(Cl)cc6Cl)O5)cc4)CC3)cc2)c1=O` (stereo not given) [ITRACONAZOLE] the value was less than 0.03 µg/mL.

A further experiment relates to Cryptococcus neoformans. The experiment is described as follows: Antifungal activity against Cryptococcus neoformans CGMCC 2.3161 assessed as inhibition of visible microbial growth by NCCLS protocol based method. In kind it is functional. The essentials: as §1
Turning to `CC[C@H](C)[C@@H](Cn1ccnc1)NC(=O)c1ccc(-c2ccccc2)cc1C`, the MIC is greater than 64 µg/mL.
The same measure, in the same setting: the figure for `CC[C@H](C)[C@@H](Cn1ccnc1)NC(=O)c1ccc(-c2ccccc2)cc1Cl` is greater than 64 µg/mL; for `CC(C)[C@@H](Cn1ccnc1)NC(=O)c1ccc(-c2ccc(F)cc2)cc1` it is 1 µg/mL.
Take `CC[C@H](C)[C@@H](Cn1ccnc1)NC(=O)c1ccc(-c2ccc(F)cc2)cc1F`: the MIC is 4 µg/mL.
Still for that read-out and setting: the figure for `C[C@@H](Cn1ccnc1)NC(=O)c1ccc(-c2ccccc2)cc1` is greater than 64 µg/mL.
The same measure, in the same setting: the figure for `O=C(N[C@@H](Cc1ccccc1)Cn1ccnc1)c1ccc(-c2ccccc2)cc1` is 0.25 µg/mL; for `CC[C@H](C)[C@@H](Cn1ccnc1)NC(=O)c1ccc(-c2ccccc2)cc1OC` it is greater than 64 µg/mL; for `CC[C@H](C)[C@@H](Cn1ccnc1)NC(=O)c1ccc(-c2ccccc2)c(F)c1` it is 2 µg/mL.
Same read-out and setting: the figure for `CC[C@H](C)[C@@H](Cn1ccnc1)NC(=O)c1ccc(-c2cccc(F)c2)cc1` is 2 µg/mL; for `O=C(N[C@@H](Cc1ccccc1)Cn1ccnc1)c1ccc(-c2ccccc2)cc1F` it is greater than 64 µg/mL; for `CC[C@H](C)[C@@H](Cn1cncn1)NC(=O)c1ccc(-c2ccccc2)cc1F` it is greater than 64 µg/mL.
With `CC(C)[C@@H](Cn1ccnc1)NC(=O)c1ccc(-c2cccc(F)c2)cc1`, the MIC was found to be 2 µg/mL.
With `CC(C)[C@@H](Cn1ccnc1)NC(=O)c1ccc(-c2ccccc2F)cc1`, the MIC amounted to 1 µg/mL.
Same read-out and setting: the figure for `CC[C@H](C)[C@@H](Cn1ccnc1)NC(=O)c1ccc(-c2ccccc2)c(Cl)c1` is 4 µg/mL.
Still for that read-out and setting: the figure for `CCC(C)n1ncn(-c2ccc(N3CCN(c4ccc(OCC5COC(Cn6cncn6)(c6ccc(Cl)cc6Cl)O5)cc4)CC3)cc2)c1=O` (stereo not given) [ITRACONAZOLE] is less than 0.125 µg/mL.

In another experiment the test system is Candida tropicalis. The experiment is described as follows: Antifungal activity against Candida tropicalis CGMCC 2.3739 assessed as inhibition of visible microbial growth by NCCLS protocol based method. In kind it is functional. The essentials: as §1
Regarding `CC[C@H](C)[C@@H](Cn1ccnc1)NC(=O)c1ccc(-c2ccccc2)cc1C`, the MIC stood at 0.5 µg/mL.
As for `CC[C@H](C)[C@@H](Cn1ccnc1)NC(=O)c1ccc(-c2ccccc2)cc1Cl`, the MIC amounted to 0.125 µg/mL.
Same read-out and setting: for `CC(C)[C@@H](Cn1ccnc1)NC(=O)c1ccc(-c2ccc(F)cc2)cc1` the value was 0.25 µg/mL.
The same measure, in the same setting: for `CC[C@H](C)[C@@H](Cn1ccnc1)NC(=O)c1ccc(-c2ccc(F)cc2)cc1F` the value was 0.125 µg/mL.
The same measure, in the same setting: for `C[C@@H](Cn1ccnc1)NC(=O)c1ccc(-c2ccccc2)cc1` the value was 0.25 µg/mL; for `O=C(N[C@@H](Cc1ccccc1)Cn1ccnc1)c1ccc(-c2ccccc2)cc1`, less than 0.03 µg/mL; for `CC[C@H](C)[C@@H](Cn1ccnc1)NC(=O)c1ccc(-c2ccccc2)cc1OC`, 0.125 µg/mL.
As for `CC[C@H](C)[C@@H](Cn1ccnc1)NC(=O)c1ccc(-c2ccccc2)c(F)c1`, the MIC was found to be 0.06 µg/mL.
Take `CC[C@H](C)[C@@H](Cn1ccnc1)NC(=O)c1ccc(-c2cccc(F)c2)cc1`: the MIC was 0.06 µg/mL.
The same measure, in the same setting: for `O=C(N[C@@H](Cc1ccccc1)Cn1ccnc1)c1ccc(-c2ccccc2)cc1F` the value was less than 0.03 µg/mL; for `CC[C@H](C)[C@@H](Cn1cncn1)NC(=O)c1ccc(-c2ccccc2)cc1F`, 0.25 µg/mL; for `CC(C)[C@@H](Cn1ccnc1)NC(=O)c1ccc(-c2cccc(F)c2)cc1`, 0.06 µg/mL.
The same measure, in the same setting: for `CC(C)[C@@H](Cn1ccnc1)NC(=O)c1ccc(-c2ccccc2F)cc1` the value was 0.06 µg/mL; for `CC[C@H](C)[C@@H](Cn1ccnc1)NC(=O)c1ccc(-c2ccccc2)c(Cl)c1`, 0.25 µg/mL.
The same measure, in the same setting: the figure for `CCC(C)n1ncn(-c2ccc(N3CCN(c4ccc(OCC5COC(Cn6cncn6)(c6ccc(Cl)cc6Cl)O5)cc4)CC3)cc2)c1=O` (stereo not given) [ITRACONAZOLE] is less than 0.03 µg/mL.

The subject of another experiment is Aspergillus fumigatus. Description: Antifungal activity against Aspergillus fumigatus CGMCC 3.7795 assessed as inhibition of visible microbial growth by NCCLS protocol based method. The experiment is classed as functional. Summed up: as §1
On to `CC[C@H](C)[C@@H](Cn1ccnc1)NC(=O)c1ccc(-c2ccccc2)cc1C`, for which the MIC is greater than 64 µg/mL.
Same read-out and setting: the figure for `CC[C@H](C)[C@@H](Cn1ccnc1)NC(=O)c1ccc(-c2ccccc2)cc1Cl` is greater than 64 µg/mL; for `CC(C)[C@@H](Cn1ccnc1)NC(=O)c1ccc(-c2ccc(F)cc2)cc1` it is 32 µg/mL; for `CC[C@H](C)[C@@H](Cn1ccnc1)NC(=O)c1ccc(-c2ccc(F)cc2)cc1F` it is 8 µg/mL.
The same measure, in the same setting: for `C[C@@H](Cn1ccnc1)NC(=O)c1ccc(-c2ccccc2)cc1` the value was 1 µg/mL.
For the molecule `O=C(N[C@@H](Cc1ccccc1)Cn1ccnc1)c1ccc(-c2ccccc2)cc1`, the MIC is greater than 64 µg/mL.
The same measure, in the same setting: for `CC[C@H](C)[C@@H](Cn1ccnc1)NC(=O)c1ccc(-c2ccccc2)cc1OC` the value was greater than 64 µg/mL; for `CC[C@H](C)[C@@H](Cn1ccnc1)NC(=O)c1ccc(-c2ccccc2)c(F)c1`, greater than 64 µg/mL; for `CC[C@H](C)[C@@H](Cn1ccnc1)NC(=O)c1ccc(-c2cccc(F)c2)cc1`, greater than 64 µg/mL.
As for `O=C(N[C@@H](Cc1ccccc1)Cn1ccnc1)c1ccc(-c2ccccc2)cc1F`, the MIC was greater than 64 µg/mL.
Take `CC[C@H](C)[C@@H](Cn1cncn1)NC(=O)c1ccc(-c2ccccc2)cc1F`: the MIC worked out at 2 µg/mL.
As to `CC(C)[C@@H](Cn1ccnc1)NC(=O)c1ccc(-c2cccc(F)c2)cc1`, the MIC is greater than 64 µg/mL.
Take `CC(C)[C@@H](Cn1ccnc1)NC(=O)c1ccc(-c2ccccc2F)cc1`: the MIC was greater than 64 µg/mL.
On the same count and under the same terms, for `CC[C@H](C)[C@@H](Cn1ccnc1)NC(=O)c1ccc(-c2ccccc2)c(Cl)c1` the value was greater than 64 µg/mL; for `CCC(C)n1ncn(-c2ccc(N3CCN(c4ccc(OCC5COC(Cn6cncn6)(c6ccc(Cl)cc6Cl)O5)cc4)CC3)cc2)c1=O` (stereo not given) [ITRACONAZOLE], less than 0.125 µg/mL.
